Here are results for one compound from ChEMBL document CHEMBL4414663, “Pyrazole-4-Carboxamide (YW2065): A Therapeutic Candidate for Colorectal Cancer via Dual Activities of Wnt/β-Catenin Signaling Inhibition and AMP-Activated Protein Kinase (AMPK) Activation” (J Med Chem, 2019).

A word on the IC50: it is the midpoint of a concentration-inhibition curve.

Each structure is given as a SMILES string. Active and inactive are the calls of the source. No cut-off for these calls is given here.

Series [1] in a line: Toxicity in C57BL/6 mouse assessed as effect on albumin level at 100 mg/kg/day, ip for 21 days. The series is classed as organism-based. The following applies: in vivo, 504 h.
In series [2] the test system is SW-620. Briefly: Induction of apoptosis in human SW620 cells assessed as viable cells level at 1 uM incubated for 48 hrs by AAD-7 and FITC-annexin-V staining based flow cytometry (reference value: 73.8%). Format: functional. On the technique in general: In flow cytometry, cells or beads pass a laser one at a time.
Another series has as its system HT-29. As to the kind of experiment: Inhibition of colony formation in human HT-29 cells incubated for 14 days by crystal violet staining based assay. Format: functional, cell-based. The method in brief:
(§1)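 SW480, SW620 or HT29 cells seeded at 300/well in 3 mL medium in 6-well plates with a concentration series of compound. After 14 days, fixed in 4% formaldehyde and stained with 0.5% crystal violet in 25% aqueous MeOH; colonies photographed.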

For series [3], the system named is SW-620. As to the kind of experiment: Antitumor activity against human SW620 cells xenografted in nude mouse assessed as reduction in tumor volume at 10 mg/kg, ip QD for 32 consecutive days. The series is classed as functional, organism-based. The essentials: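 Six-week-old nude mice injected subcutaneously with 2×10^6 SW620 cells. Randomised at mean tumor volume 100–200 mm³ (n=6/group). Given 10 or 50 mg/kg ip daily for 32 consecutive days; vehicle 10% DMSO, 10% Kolliphor, 80% saline. Tumor volume measured every other day. Tumors weighed after euthanasia at day 32. t test against vehicle.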
In general terms: A xenograft is tissue or cells of one species grown in another, often human tumour cells in immunodeficient mice.

Series [4] addresses Glycogen synthase kinase-3 alpha (Homo sapiens) (UniProt P49840). Briefly: Inhibition of GSK3A (unknown origin) at 1000 nM relative to control. The essentials:
(§2)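 Single-concentration screen at 1000 nM against a 273-kinase panel, reported as percent inhibition.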

Series [5] relates to SW-620. Briefly: Growth inhibition of human SW620 cells transfected with lentivrus-encoding shRNA against Axin-1 incubated for 72 hrs by Cell-titer-fluor reagent based assay. The following applies: SW-620, 72 h. The series is classed as functional. The essentials: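 SW620 cells, parental, overexpressing β-catenin S33Y, or with Axin-1 knocked down by lentiviral shRNA. Treated with compound or vehicle for 72 h.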

Series [6] addresses AMP-activated protein kinase, AMPK (Homo sapiens) (UniProt P54646+O43741+P54619+Q9UGJ0+Q9Y478+Q13131+Q9UGI9). As to the kind of experiment: Activation of AMPK in human SW620 cells assessed as increase in ACC phosphorylation incubated for 24 hrs by Western blot analysis. The series is classed as cell-based. The method in brief: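 SW620 cells in RPMI 1640 with 10% FBS, treated over a concentration range. Lysed in RIPA with protease inhibitors, 20 µL of 2 mg/mL protein run on 7.5% SDS-PAGE, transferred to nitrocellulose, blocked in 5% BSA. Rabbit primaries (Axin-1, ACC, pACC, AMPK, pAMPK at 1:1,000; β-actin 1:2,000) overnight at 4 °C, HRP secondary 1:8000 for 2 h, ECL.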
In general terms: A western blot detects proteins with antibodies after separation by electrophoresis.

The test system of series [7] is SW-620. Briefly: Inhibition of colony formation in human SW620 cells incubated for 14 days by crystal violet staining based assay. The series is classed as functional, cell-based. The essentials: as §1
Series [8] addresses Cyclin-dependent kinase 17 (Homo sapiens) (UniProt Q00537). Briefly: Inhibition of CDK17 (unknown origin) at 1000 nM relative to control. The essentials:
as §2

Series [9] concerns SW-620. Briefly: Induction of apoptosis in human SW620 cells assessed as necrotic cells level at 3 uM incubated for 48 hrs by AAD-7 and FITC-annexin-V staining based flow cytometry (reference value: 0.027%). The series is classed as functional.
For a further series, the species on record is Homo sapiens. As to the kind of experiment: Inhibition of Wnt/beta-Catenin signaling in human SW620 cells assessed as reduction in MMP7 mRNA expression at 10 uM incubated for 24 hrs by real-time PCR analysis. The series is classed as cell-based. The essentials: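 SW620 cells (RPMI 1640, 10% FBS) in 6-well plates, incubated 24 h, then treated with compound at several concentrations, three replicates each, for 24 h. Total RNA isolated with Trizol/phenol-chloroform; 2 µg reverse transcribed; Wnt target gene mRNA quantified by PCR.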

Another series relates to SW480. Briefly: Inhibition of colony formation in human SW480 cells incubated for 14 days by crystal violet staining based assay. Format: functional, cell-based. The method in brief: as §1
In series [10] the test system is SW-620. Briefly: Induction of apoptosis in human SW620 cells assessed as viable cells level at 3 uM incubated for 48 hrs by AAD-7 and FITC-annexin-V staining based flow cytometry (reference value: 73.8%). Format: functional.
Series [11] is described as follows: Inhibition of Wnt/beta-Catenin signaling in human SW480 cells incubated for 24 hrs by TCF/LEF dual-luciferase reporter assay. The series is classed as cell-based. The conditions noted are these: SW480, 24 h. The essentials:
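SW480 or SW620 cells seeded at 200,000/well and transiently transfected 24 h later with TOPflash firefly luciferase plus pRLTK-Renilla using lipofectamine 2000. After 16 h the medium was replaced with compound at a range of concentrations, three replicates each. Dual firefly/Renilla luciferase read 24 h later.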

A further series concerns HEK293. Briefly: Induction of Axin-1 protein expression in recombinant human Wnt-3a-induced Wnt-HEK293 cells at 1 uM by fluorescence microscopy. Format: functional, cell-based. The essentials:
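HEK293 cells treated at 1 µM, stained with anti-Axin-1 antibody and DAPI, imaged by fluorescence microscopy.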

Series [12] can be described thus: Inhibition of Wnt/beta-Catenin signaling (unknown origin) expressed in recombinant human Wnt-3a-induced Wnt-HEK293 cells incubated for 24 hrs by luciferase reporter gene assay. Format: cell-based. The method in brief: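 Stably transfected Wnt-HEK293 cells, 2000/well in DMEM + 10% FBS, incubated overnight at 37 °C. Compounds pin-transferred, then recombinant human Wnt-3a added (200 ng/mL stock); unstimulated control wells received medium. After 24 h at 37 °C, ONE-Glo luminescence read after 30 min at room temperature; CellTiter-Fluor viability read in parallel. IC50 reported as mean ± SD of three independent experiments.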

Series [13] can be described thus: Toxicity in C57BL/6 mouse assessed as effect on ALT level at 100 mg/kg/day, ip for 21 days. Format: organism-based. The conditions noted are these: in vivo, 504 h.
A short description of series [14]: Toxicity in C57BL/6 mouse assessed as effect on glucose level at 100 mg/kg/day, ip for 21 days. The conditions noted are these: in vivo, 504 h. The series is classed as organism-based.
For series [15], the target named is Serine/threonine-protein kinase Nek6 (Homo sapiens) (UniProt Q9HC98). As to the kind of experiment: Inhibition of NEK6 (unknown origin) at 1000 nM relative to control. The essentials:
as §2

In a further series the test system is Mus musculus. Briefly: Activation of AMPK in nude mouse xenografted with human SW620 cells assessed as increase in ACC phosphorylation at 50 mg/kg, ip QD for 32 consecutive days by Western blot analysis. The series is classed as functional, organism-based. The essentials: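 Nude mice carried subcutaneous SW620 xenografts (2×10^6 cells, right flank). Dosing began once mean tumor volume reached 100–200 mm³: 50 mg/kg ip once daily for 32 days, vehicle 10% DMSO/10% Kolliphor/80% saline. Tumors taken at day 32 and lysed in RIPA with protease inhibitors. Western blot with 20 µL of 2 mg/mL lysate on 7.5% SDS-PAGE, probed for pAMPK/AMPK or pACC/ACC, ECL detection.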

Series [16] has as its target High affinity nerve growth factor receptor (Homo sapiens) (UniProt P04629). Briefly: Inhibition of NTRK1 (unknown origin) at 1000 nM relative to control. The essentials:
as §2

For series [17], the system named is SW-620. Briefly: Induction of apoptosis in human SW620 cells assessed as viable cells level at 10 uM incubated for 48 hrs by AAD-7 and FITC-annexin-V staining based flow cytometry (reference value: 73.8%). Format: functional.

Sequence of Glycogen synthase kinase-3 alpha (Homo sapiens) (P49840 2-483 limits assumed): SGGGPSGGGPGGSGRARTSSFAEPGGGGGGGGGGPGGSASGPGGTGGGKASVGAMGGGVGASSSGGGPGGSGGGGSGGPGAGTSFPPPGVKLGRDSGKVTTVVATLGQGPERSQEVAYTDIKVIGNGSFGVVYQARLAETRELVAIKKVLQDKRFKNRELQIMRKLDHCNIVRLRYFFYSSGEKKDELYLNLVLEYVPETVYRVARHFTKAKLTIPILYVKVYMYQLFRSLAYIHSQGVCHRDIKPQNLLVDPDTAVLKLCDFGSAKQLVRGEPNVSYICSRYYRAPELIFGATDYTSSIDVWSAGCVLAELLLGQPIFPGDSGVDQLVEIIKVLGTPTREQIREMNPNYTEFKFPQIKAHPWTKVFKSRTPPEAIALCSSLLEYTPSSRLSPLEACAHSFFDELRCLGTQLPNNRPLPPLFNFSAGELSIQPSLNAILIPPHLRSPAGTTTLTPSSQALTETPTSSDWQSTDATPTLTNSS
Sequence of Cyclin-dependent kinase 17 (Homo sapiens) (Q00537 whole entry, looked up): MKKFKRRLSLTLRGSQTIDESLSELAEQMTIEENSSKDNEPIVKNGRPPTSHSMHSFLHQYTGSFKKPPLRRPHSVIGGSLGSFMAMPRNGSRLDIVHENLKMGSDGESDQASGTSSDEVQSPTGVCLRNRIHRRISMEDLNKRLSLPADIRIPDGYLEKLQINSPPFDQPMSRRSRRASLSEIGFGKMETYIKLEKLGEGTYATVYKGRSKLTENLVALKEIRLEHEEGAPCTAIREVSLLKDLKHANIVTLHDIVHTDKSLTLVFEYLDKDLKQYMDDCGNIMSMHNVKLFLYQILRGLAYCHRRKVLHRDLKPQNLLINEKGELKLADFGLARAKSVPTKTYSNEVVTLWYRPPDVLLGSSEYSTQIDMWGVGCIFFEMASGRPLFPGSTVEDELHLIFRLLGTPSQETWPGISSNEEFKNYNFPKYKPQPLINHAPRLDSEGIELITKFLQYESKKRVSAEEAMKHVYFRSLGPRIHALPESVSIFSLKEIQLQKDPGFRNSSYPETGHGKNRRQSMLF
Sequence of High affinity nerve growth factor receptor (Homo sapiens) (P04629 33-796 limits assumed): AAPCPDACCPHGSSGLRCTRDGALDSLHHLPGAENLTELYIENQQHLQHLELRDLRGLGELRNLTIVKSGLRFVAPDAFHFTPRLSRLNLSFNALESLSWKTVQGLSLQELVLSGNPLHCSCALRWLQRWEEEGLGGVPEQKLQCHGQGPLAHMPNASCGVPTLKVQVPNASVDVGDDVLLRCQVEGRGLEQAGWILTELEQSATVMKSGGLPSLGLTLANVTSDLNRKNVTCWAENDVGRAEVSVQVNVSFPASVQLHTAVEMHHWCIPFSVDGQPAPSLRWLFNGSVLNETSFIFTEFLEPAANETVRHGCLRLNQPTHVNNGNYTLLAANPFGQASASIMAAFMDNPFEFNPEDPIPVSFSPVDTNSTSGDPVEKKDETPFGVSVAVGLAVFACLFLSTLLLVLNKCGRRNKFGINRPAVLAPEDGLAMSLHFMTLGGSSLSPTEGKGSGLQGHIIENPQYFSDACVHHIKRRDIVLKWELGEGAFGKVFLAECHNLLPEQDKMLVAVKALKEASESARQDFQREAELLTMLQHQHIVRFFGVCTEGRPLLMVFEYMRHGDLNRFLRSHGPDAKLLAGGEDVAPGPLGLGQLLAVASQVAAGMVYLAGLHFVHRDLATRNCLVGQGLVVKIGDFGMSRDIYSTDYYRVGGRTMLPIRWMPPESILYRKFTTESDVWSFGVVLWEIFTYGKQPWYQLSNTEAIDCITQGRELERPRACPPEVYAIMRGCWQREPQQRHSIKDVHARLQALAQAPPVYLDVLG
Sequence of Serine/threonine-protein kinase Nek6 (Homo sapiens) (Q9HC98 whole entry): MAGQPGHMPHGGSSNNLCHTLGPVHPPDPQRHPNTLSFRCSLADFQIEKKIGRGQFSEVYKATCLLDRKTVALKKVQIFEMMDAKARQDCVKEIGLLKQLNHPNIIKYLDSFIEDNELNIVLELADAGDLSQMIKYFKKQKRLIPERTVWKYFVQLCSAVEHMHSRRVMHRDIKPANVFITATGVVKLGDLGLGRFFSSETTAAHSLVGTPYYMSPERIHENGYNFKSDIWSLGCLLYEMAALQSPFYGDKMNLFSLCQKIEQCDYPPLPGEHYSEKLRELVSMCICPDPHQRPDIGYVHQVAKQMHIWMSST

As to `Cc1c(C(=O)Nc2ccc3ccccc3n2)cnn1-c1ccccc1Br`, the Activity result was “Non-Toxic” in [1]; 67.1% in the series on SW-620 [2]; “Dose-dependent effect” in [6]; 0.048% in the series with SW-620 [9]; 45% in the series with SW-620 [10]; “Non-Toxic” in series [13]. The Activity result is “Non-Toxic” in series [14] and 22.1% in the series on SW-620 [17]. The inhibition result in the series on HT-29, with SW-620 [7] and in the series with SW480 was “Dose-dependent effect” throughout. Besides, the result with SW-620 [3], in the series on HEK293 and with Mus musculus was Active. Also, the inhibition result (in series [4]; in series [8]; in the series listed under Homo sapiens; in series [15]; in series [16]) was “Active” throughout. Also, the values for the IC50 (with SW-620 [5]; in series [11]; in [12]) were 85.4 nM, 1.15 nM and 2.3 nM, respectively.
